Experimental findings from article PMC12282580 (RSC Advances, 2025) are described below.

In series [1] the test system is SW620 cells (colon cancer). Briefly: Cytotoxicity assay. Particulars: Homo sapiens, SW-620, 48 h, read-out: Cytotoxicity (IC50) SW620. It is filed as cell-based.
Series [2] has as its system SW620 cells. Briefly: Morphological changes. It is filed as cell-based, human. Particulars: 5 μM, 24-hour treatment. The procedure, abridged: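 SW620 cells exposed to test compound at 5 μM for 24 h, then photographed on an imaging system through 20× or 40× objectives to record morphology.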
Series [3] relates to SW620 human colon cancer cells. Briefly: Apoptosis assay. The settings on record: 5 μM, 24-hour treatment, early apoptosis levels exceeding those observed with SAHA. It is filed as cell-based. The procedure, abridged:
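Annexin V-FITC/PI dual staining, with untreated and vehicle (DMSO 0.05%) controls. Data presented as histograms with accompanying bar graphs.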

Series [4] has as its system SW620 human colon cancer cells. Kind of series: Cell cycle analysis. Particulars: 5 μM, 24-hour treatment, effect less pronounced for 7d and 11d compared to SAHA. It is filed as cell-based. The procedure, abridged: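 Controls were untreated cells and vehicle-treated cells (DMSO 0.05%). Data shown as histograms plus bar graphs.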
Series [5] has as its system MDA-MB-231 cells (breast cancer). Kind of series: Cytotoxicity assay. It is filed as cell-based, human. Particulars: read-out: Cytotoxicity (IC50) MDA-MB-231; MDA-MB-231 breast cancer; 48h; MTT.

In the case of `COc1cccc2c1C(=O)c1c(O)c3c(c(O)c1C2=O)C[C@@](O)(C(=O)CO)C[C@@H]3O[C@H]1C[C@H](N)[C@H](O)[C@H](C)O1` [ADR, adriamycin, reference compound], the IC50 (as a rule, the concentration needed to halve the response being measured) in series [1] was determined as 0.56 ± 0.1 µM. Same read-out and setting: for `O=C(NO)c1ccc(Cn2cc(Cn3cnc4ccccc4c3=O)nn2)cc1` [Compound 7a, N-Hydroxy-4-((4-((4-oxoquinazolin-3(4H)-yl)methyl)-1H-1,2,3-triazol-1-yl)methyl)benzamide] the value was 9.21 ± 0.72 µM.

Regarding `Cc1ccc2ncn(Cc3cn(Cc4ccc(C(=O)NO)cc4)nn3)c(=O)c2c1` [Compound 7b, N-Hydroxy-4-((4-((6-methyl-4-oxoquinazolin-3(4H)-yl)methyl)-1H-1,2,3-triazol-1-yl)methyl)benzamide], the concentration for half-maximal inhibition (IC50) in series [1] amounted to 43.1 ± 4.55 µM. The same measure, in the same setting: for `Cc1ccc2c(=O)n(Cc3cn(Cc4ccc(C(=O)NO)cc4)nn3)cnc2c1` [Compound 7c, N-Hydroxy-4-((4-((7-methyl-4-oxoquinazolin-3(4H)-yl)methyl)-1H-1,2,3-triazol-1-yl)methyl)benzamide] the value was 7.34 ± 0.94 µM.

For `O=C(NO)c1ccc(Cn2cc(Cn3cnc4ccc(Cl)cc4c3=O)nn2)cc1` [Compound 7d, 4-((4-((6-Chloro-4-oxoquinazolin-3(4H)-yl)methyl)-1H-1,2,3-triazol-1-yl)methyl)-N-hydroxybenzamide], the Morphological changes result in series [2] was “induced characteristic apoptotic morphological alterations”. Besides, in series [3], the Pro-apoptotic effect result was “significantly induced early and late apoptosis”. The IC50 in series [1] is 3.64 ± 0.31 µM. In addition, the Cell cycle effect entry in series [4] is reported as “induced G2/M phase cell cycle arrest”. As for `O=C(NO)c1ccc(Cn2cc(Cn3cnc4ccc(F)cc4c3=O)nn2)cc1` [Compound 7e, 4-((4-((6-Fluoro-4-oxoquinazolin-3(4H)-yl)methyl)-1H-1,2,3-triazol-1-yl)methyl)-N-hydroxybenzamide], in series [1], the IC50 was 5.87 ± 1.55 µM. Same read-out and setting: for `O=C(NO)c1ccc(Cn2cc(Cn3cnc4cc(F)ccc4c3=O)nn2)cc1` [Compound 7f, 4-((4-((7-Fluoro-4-oxoquinazolin-3(4H)-yl)methyl)-1H-1,2,3-triazol-1-yl)methyl)-N-hydroxybenzamide] the value was 8.23 ± 2.04 µM. Consider `O=C(NO)c1ccc(Cn2cc(Cn3cnc4ccc(Br)cc4c3=O)nn2)cc1` [Compound 7g, 4-((4-((6-Bromo-4-oxoquinazolin-3(4H)-yl)methyl)-1H-1,2,3-triazol-1-yl)methyl)-N-hydroxybenzamide], for which the half-maximal inhibitory concentration (IC50) in series [1] came to 20.8 ± 5.32 µM.

Take `O=C(NO)c1ccc(Cn2cc(Cn3cnc4cc(Br)ccc4c3=O)nn2)cc1` [Compound 7h, 4-((4-((7-Bromo-4-oxoquinazolin-3(4H)-yl)methyl)-1H-1,2,3-triazol-1-yl)methyl)-N-hydroxybenzamide]: in series [1], the 50% inhibitory concentration (IC50) was 3.77 ± 1.87 µM. As for `O=C(NO)c1ccc(Cn2cc(Cn3cnc4ccc(I)cc4c3=O)nn2)cc1` [Compound 7i, N-Hydroxy-4-((4-((6-iodo-4-oxoquinazolin-3(4H)-yl)methyl)-1H-1,2,3-triazol-1-yl)methyl)benzamide], in series [1], the IC50 was 5.52 ± 1.04 µM. The same measure, in the same setting: the same measure for `O=C(/C=C/c1ccc(Cn2cc(Cn3cnc4ccccc4c3=O)nn2)cc1)NO` [Compound 11a, (E)-N-Hydroxy-3-(4-((4-((4-oxoquinazolin-3(4H)-yl)methyl)-1H-1,2,3-triazol-1-yl)methyl)phenyl)acrylamide]: 5.07 ± 2.92 µM.

In the case of `Cc1ccc2ncn(Cc3cn(Cc4ccc(/C=C/C(=O)NO)cc4)nn3)c(=O)c2c1` [Compound 11b, (E)-N-Hydroxy-3-(4-((4-((6-methyl-4-oxoquinazolin-3(4H)-yl)methyl)-1H-1,2,3-triazol-1-yl)methyl)phenyl)acrylamide], in series [1], the IC50 turned out to be 9.82 ± 2.46 µM. `Cc1ccc2c(=O)n(Cc3cn(Cc4ccc(/C=C/C(=O)NO)cc4)nn3)cnc2c1` [Compound 11c, (E)-N-Hydroxy-3-(4-((4-((7-methyl-4-oxoquinazolin-3(4H)-yl)methyl)-1H-1,2,3-triazol-1-yl)methyl)phenyl)acrylamide]: the IC50 in series [1] is 11.7 ± 4.39 µM.

Turning to `O=C(/C=C/c1ccc(Cn2cc(Cn3cnc4ccc(Cl)cc4c3=O)nn2)cc1)NO` [Compound 11d, (E)-3-(4-((4-((6-Chloro-4-oxoquinazolin-3(4H)-yl)methyl)-1H-1,2,3-triazol-1-yl)methyl)phenyl)-N-hydroxyacrylamide], the Morphological changes entry in series [2] was “induced characteristic apoptotic morphological alterations”. Besides, in series [3], the Pro-apoptotic effect result is “significantly induced early and late apoptosis”. The 50% inhibitory concentration (IC50) in series [1] worked out at 3.15 ± 0.33 µM. Moreover, the Cell cycle effect result in series [4] is given as “induced G2/M phase cell cycle arrest”.

In the case of `O=C(/C=C/c1ccc(Cn2cc(Cn3cnc4ccc(F)cc4c3=O)nn2)cc1)NO` [Compound 11e, (E)-3-(4-((4-((6-Fluoro-4-oxoquinazolin-3(4H)-yl)methyl)-1H-1,2,3-triazol-1-yl)methyl)phenyl)-N-hydroxyacrylamide], the IC50 in series [1] was determined as 4.57 ± 3.54 µM. Still for that read-out and setting: the same measure for `O=C(/C=C/c1ccc(Cn2cc(Cn3cnc4cc(F)ccc4c3=O)nn2)cc1)NO` [Compound 11f, (E)-3-(4-((4-((7-Fluoro-4-oxoquinazolin-3(4H)-yl)methyl)-1H-1,2,3-triazol-1-yl)methyl)phenyl)-N-hydroxyacrylamide]: 5.34 ± 0.76 µM. `O=C(/C=C/c1ccc(Cn2cc(Cn3cnc4ccc(Br)cc4c3=O)nn2)cc1)NO` [Compound 11g, (E)-3-(4-((4-((6-Bromo-4-oxoquinazolin-3(4H)-yl)methyl)-1H-1,2,3-triazol-1-yl)methyl)phenyl)-N-hydroxyacrylamide]: the IC50 in series [1] was 9.16 ± 0.08 µM; in series [5] it was 9.07 ± 0.42 µM. On the same counts, the results for `O=C(/C=C/c1ccc(Cn2cc(Cn3cnc4cc(Br)ccc4c3=O)nn2)cc1)NO` [Compound 11h, (E)-3-(4-((4-((7-Bromo-4-oxoquinazolin-3(4H)-yl)methyl)-1H-1,2,3-triazol-1-yl)methyl)phenyl)-N-hydroxyacrylamide] are 5.73 ± 0.76 µM and 5.55 ± 0.18 µM.

As to `O=C(/C=C/c1ccc(Cn2cc(Cn3cnc4ccc(I)cc4c3=O)nn2)cc1)NO` [Compound 11i, (E)-N-Hydroxy-3-(4-((4-((6-iodo-4-oxoquinazolin-3(4H)-yl)methyl)-1H-1,2,3-triazol-1-yl)methyl)phenyl)acrylamide], the IC50 in series [1] is 28.5 ± 8.19 µM. In the case of `O=C(CCCCCCC(=O)Nc1ccccc1)NO` [SAHA, suberoylanilide hydroxamic acid, reference compound], in series [4], the Cell cycle effect entry was “induced G2/M phase cell cycle arrest”.
